TRPN1 ag – agonists of zebrafish TRPN1 channel | activation, % at 3 µM | HEK293 zebrafish TRPN1-YFP, Fluo-8 calcium fluorescence; 100% = response to 87 µM carbachol | 220,000 tested, 0.18% active;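 active means activation above its plate's cutoff, the mean activation of test wells on that plate plus 3 SD, cut at about 19% in these data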;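 further: 0% = DMSO alone and 100% = 87 µM carbachol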
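Assay system: Zebrafish TRPN1-YFP in HEK293 cells | Incubation: Dye loading 1 h at 37 °C, then 30 min room temperature | Measured by: Kinetic Fluo-8 fluorescence, ex 470-495, em 515-575 nm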
TRPML3 ag – agonists of human TRPML3 channel. 220,000 tested, 0.29% active. HEK293 TRPML3-YFP, Fluo-8 calcium fluorescence; 100% = the carbachol control signal. activation, % at 3 µM. Q8TDD5;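 active means activation above its plate's cutoff, the mean activation of the plate's test wells plus 3 SD, cut at about 12% in these data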;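 further: 0% = DMSO only wells and 100% = carbachol wells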
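Test system: HEK293 cells stably carrying human TRPML3-YFP; Doses: single dose, 3 µM final nominal compound, 0.3% DMSO final; Schedule: dye loading 1 h 37 °C then 30 min ambient, 125 s read; Technique: Fluo-8 calcium fluorescence; Benchmarks: high control carbachol 87 µM, low control DMSO.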
GPR7 antagonist – human neuropeptides B/W receptor 1 antagonism; GPR7-expressing cells, fluorescence antagonist assay; inhibition, % at 4.4 µM; 290,000 tested, 1.1% active; in the data active means inhibition above about 16%, passing the limit was not always enough;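 further: cells stimulated with the agonist NPW; 0% = agonist with vehicle and 100% = vehicle without agonist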
Target sequence (P48145 whole entry, looked up): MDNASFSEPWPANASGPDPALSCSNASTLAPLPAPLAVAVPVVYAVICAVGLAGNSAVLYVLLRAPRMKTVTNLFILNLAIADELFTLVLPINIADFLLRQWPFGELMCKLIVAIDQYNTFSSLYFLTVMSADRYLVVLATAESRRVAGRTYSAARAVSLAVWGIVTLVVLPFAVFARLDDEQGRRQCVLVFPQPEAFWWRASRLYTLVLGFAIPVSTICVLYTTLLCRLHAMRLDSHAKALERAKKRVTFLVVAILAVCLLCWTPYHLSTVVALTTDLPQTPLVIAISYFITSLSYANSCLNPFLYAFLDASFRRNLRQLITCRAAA
CRFBP-R2 block – CRF-BP/CRF-R2 complex antagonism; HEK293 CRF-R2/CRF-BP, CRF-induced calcium fluorescence; 350,000 tested, 0.59% active; inhibition, % at 11.8 µM;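 active means inhibition of the ligand-induced calcium signal above about 50% at the single tested concentration, limit read from the data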
CRFBP-R2 agonist – agonists of human CRF-binding protein/CRF-R2 receptor complex; HEK293 CRF-R2/CRF-BP, calcium dye fluorescence (FLIPR); percent of saturating CRF peptide response; activation, % at 13.2 µM; 350,000 tested, 0.46% active; AID 588473;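 active means activation of at least 50%, plus an integration ratio under a set limit after plate pattern correction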;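 further: plate controls were neutral control wells without compound for no effect and CRF at EC100 for full effect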
GPR7 antag conf – confirmation of human GPR7 antagonists | shares compounds with GPR7 antagonist | GPR7-expressing cells, calcium fluorescence antagonist mode | inhibition, % at 4.4 µM | 2,400 tested, 52% active; in the data active means inhibition above about 24%;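 further: stimulated with the GPR7 agonist NPW; 0% = agonist plus vehicle and 100% = vehicle alone without agonist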
MCHR1 antagonist – MCHR1 (human) antagonism in GPR7 counter-screen | shares compounds with GPR7 antagonist | MCHR1-expressing cells, fluorescence antagonist assay | inhibition, % at 4.4 µM | 2,400 tested, 62% active; in the data active means inhibition above about 22%;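 further: 0% = vehicle with agonist and 100% = vehicle without agonist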
The depositor's hits bear a star; / = not tested or not shown. A selection: hits, their analogues and other compounds. The true share with any hit is near 2%.

SMILES | TRPN1 ag | TRPML3 ag | GPR7 antagonist | CRFBP-R2 block | CRFBP-R2 agonist | GPR7 antag conf | MCHR1 antagonist
C=CCn1cc(CN2CCC(C(=O)Nc3cccc(-c4cccc(F)c4)c3)CC2)c(C)n1 | / | / | 12 | -8 | 1 | / | /
O=C(NC1CCCCC1)C(c1cccs1)N(Cc1cccs1)C(=O)c1cccs1 (configuration not stated) | -1 | -1 | 32* | 6 | -1 | 31* | 42*
Fc1ccc(-c2csc3[n+]2CCS3)cc1 | -1 | -1 | 4 | 4 | -1 | / | /
CCC(=O)N1CCN(c2ccc(Cl)cc2NC(=O)c2ccc3c(c2)OCCO3)CC1 | 4 | 1 | -2 | -5 | 0 | / | /
O=S(=O)(c1ccc(Cl)cc1)N(Cc1ccccn1)Cc1ccccn1 | / | / | 36* | 1 | -3 | -3 | -2
CN(C)CCCNC(=O)c1ccccn1 | -1 | 1 | -3 | 10 | -2 | / | /
C=CCn1c(COc2ccc(Cl)cc2)nnc1SCc1ccc(C#N)cc1 | -1 | 0 | 27* | 37 | -1 | 41* | 47*
O=C(c1ccccc1)c1ccc(Cn2cc(-c3ccccc3)nn2)cc1 | / | / | 41* | 5 | -1 | 47* | 61*
Cn1cccc1/C=C1\SC(=S)N(Nc2ccccc2)C1=O | 0 | -1 | 22* | -10 | 3 | 17 | 23*
COc1ccc(C[C@H]2CN3C(=NC[C@@H]3C(C)C)N2CCNC(=O)CCC2CCCCC2)cc1 | -1 | -1 | 9 | -9 | 0 | / | /
COc1ccccc1S(=O)(=O)Cc1ccc(C(=O)NCc2ccco2)o1 | / | / | -9 | 4 | -1 | / | /
CCc1ccc(OCC(=O)NNC(=O)c2cnccn2)c(Br)c1 | / | / | 1 | -4 | -4 | / | /
C[C@@H]1CCCCO[C@@H](CN(C)C(=O)Cc2ccccc2)[C@@H](C)CN([C@H](C)CO)C(=O)c2cc(NC(=O)C3CCCCC3)ccc2O1 | / | / | / | 5 | 0 | / | /
Cc1c(C(=O)OCc2nc3ccsc3c(=O)[nH]2)oc2ccccc12 | / | / | / | -5 | 0 | / | /
CCCCOc1ccc(OCCNC(=O)c2ccco2)cc1 | / | / | -7 | 1 | -1 | / | /
O=C(COC(=O)Cc1ccc(Cl)c(Cl)c1)Nc1ccc2[nH]c(=O)[nH]c2c1 | / | / | / | 1 | 4 | / | /
C/C(=N\NC(=O)c1ccc2c(c1)OCO2)c1ccc(NC(=O)CCCC(=O)O)cc1 | / | / | 22* | 9 | 3 | 4 | 8
CCN1/C(=C/C=C/c2oc3ccc4ccccc4c3[n+]2CC)Oc2ccc3ccccc3c21 | 73* | 31* | 45* | -219 | 153* | 55* | 58*
Cn1c(Oc2ccccc2NCc2cccc(Br)c2)cc(=O)n(C)c1=O | -3 | -2 | 31* | 30 | 1 | 22 | 33*
Cn1c(C(=O)N2CCC(C(=O)N3CCN(Cc4ccc5c(c4)OCO5)CC3)CC2)cc2sccc21 | 7 | 4 | -7 | 18 | 7 | / | /
O=c1c2ccc([N+](=O)[O-])cc2ncn1CCOc1ccc(Cl)cc1 | 1 | 0 | 26* | -14 | 0 | 44* | 62*
COC(=O)c1ccc(NC(=O)c2nc(S(=O)(=O)Cc3cccc(C)c3)ncc2Cl)cc1 | / | / | 32* | 52* | -1 | 72* | 86*
CC1CN(C(=O)CCC(=O)NCc2ccc(F)cc2)c2ccccc2S1 (configuration not stated) | / | / | 28* | -13 | -1 | -5 | 11
CC(C)C(OC(=O)CN1C(=O)COc2ccccc21)C(=O)NC1CCCC1 (configuration not stated) | -1 | 0 | 15 | -2 | -2 | / | /
Cc1ccc2oc(C(=O)NCC3CCOCC3)c(C)c2c1 | / | / | -7 | -8 | 0 | / | /
COc1ccc(CCN2CC(C(=O)OCC(=O)Nc3c(C)nn(-c4ccccc4)c3C)CC2=O)cc1OC (configuration not stated) | / | / | / | 16 | -1 | / | /
COc1ccc(NC(=O)C(C)Oc2ccc(/C(C)=N\O)cc2)cc1 (configuration not stated) | 10 | 4 | 42* | -28 | 44 | 43* | 34*
Cc1ccc(C(C(=O)NC2CCCCC2)N(Cc2cccnc2)C(=O)c2csnn2)cc1 (configuration not stated) | / | / | 1 | 2 | -1 | / | /
N/C(=N\OC(=O)COc1ccc(Cl)cc1Br)c1cccnc1 | 0 | 0 | 24* | -1 | 1 | 6 | 18

Screening results as filed in PubChem BioAssay.
